# Sampled rows, rich in hits. Any-hit rate of the full collection: about 2%.
# Lipid droplet – modulators of hepatic lipid droplet formation; actives 0.4% (n = 240,000); inhibition, % at 6.5 µM; AML12 mouse hepatocytes, oleate lipid droplets, BODIPY imaging; AID 1656;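 active = lipid droplet intensity inhibited by at least 50%, with more than 500 cells counted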
#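 Material – mouse AML12 hepatocyte cell line, fixed after treatment · Compound dosing – one dose, 6.5 µM compound · Times – compound with oleate, overnight · Measured by – Image-based BODIPY and DAPI two-channel analysis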
# NTR1 ag – agonists of human neurotensin receptor NTR1. P30989. NTR1-U2OS beta-arrestin-GFP spot imaging, agonist mode. activation, % at 20 µM. actives 0.17% (n = 330,000). AID 493036;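 active = activation at or above 40% of the spot to cytoplasm intensity ratio, with at least 20 cells analyzed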;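 also: 0% = DMSO without peptide and 100% = 100 nM NTR1 peptide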
# GRK2 inh – blocks RNA aptamer binding to human GRK2; P25098; bead flow cytometry, FAM-aptamer displacement from GRK2; inhibition of aptamer binding, % at 10 µM; actives 0.59% (n = 330,000); AID 488847;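 active = inhibition of aptamer binding above 40%, roughly 3 SD of noise, on plates passing a quality check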;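 also: median bead fluorescence of bound FAM aptamer so fluorescent compounds give negative values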
# Beta2AR agonist – agonists of human beta-2 adrenergic receptor inducing internalization | P07550 | actives 0.43% (n = 340,000) | Am2.2-beta2AR cells, FAP receptor internalization, flow cytometry | response, % (test concentration not listed);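 active = response above a set limit, near 3 SD of response in nonfluorescent compounds, cut at about 42% in these data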
# Target sequence (P07550 whole entry, looked up): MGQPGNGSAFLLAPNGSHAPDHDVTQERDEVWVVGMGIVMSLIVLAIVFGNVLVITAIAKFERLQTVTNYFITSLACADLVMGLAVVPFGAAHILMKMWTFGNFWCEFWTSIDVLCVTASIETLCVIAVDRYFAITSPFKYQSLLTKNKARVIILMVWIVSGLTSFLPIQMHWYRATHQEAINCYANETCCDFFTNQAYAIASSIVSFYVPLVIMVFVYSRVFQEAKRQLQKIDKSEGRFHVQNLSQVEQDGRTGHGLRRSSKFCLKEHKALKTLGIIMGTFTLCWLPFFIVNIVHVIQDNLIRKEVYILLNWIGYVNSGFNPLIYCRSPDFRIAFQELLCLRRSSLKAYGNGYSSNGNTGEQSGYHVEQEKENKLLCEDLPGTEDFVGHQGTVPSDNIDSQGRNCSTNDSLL
# Arr AP2 block – human beta-arrestin and AP2 interaction inhibition; FITC-arrestin peptide / GST-AP2 beads, flow cytometry; AP2 beta2 appendage carries R879A mutation; actives 0.31% (n = 340,000); inhibition, % at 10 µM;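 active = inhibition above a set limit, near 3 SD of compounds lacking own fluorescence, cut at about 54% in these data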;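 also: plate controls were DMSO wells for no effect and 5 µM unlabelled arrestin peptide for full effect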
#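 System: GST-AP2 R879A glutathione beads. Medium: PBS with 0.05% Tween 20 and 0.1% BSA. Also added: FITC-arrestin peptide, 50 nM. Incubation: 12 min plus 1 h, RT. Measured by: high-throughput flow cytometry of beads, ex 488, em 535 nm. Evaluation: percent drop in bead-associated FITC signal.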
# TAG inh – inhibitors of triacylglycerol accumulation; H9c2 cells, Nile Red lipid (TAG) fluorescence; cells loaded with 200 µM oleic acid; inhibition, % at 12.5 µM; actives 0.66% (n = 230,000); AID 651582;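 active = pattern-corrected inhibition of lipid staining of at least 50% with the nuclear-stain viability signal not falling by more than 50%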;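 also: 0% = DMSO wells and 100% = triacsin C control wells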
# Hep lipid conf – hepatic lipid droplet formation inhibition, confirmed | shares compounds with Lipid droplet | AML12 mouse hepatocytes, BODIPY lipid droplet imaging; droplets induced with 100 µM oleic acid | inhibition, % at 5.2 µM | actives 65% (n = 870);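 active = inhibition of lipid droplet metric at least 50%, with more than 300 cells in each of four replicates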;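 also: plate controls were DMSO with oleic acid for no effect and 5 µM Triacsin-C for full effect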
# AML12 cytotox – AML12 hepatocyte cytotoxicity (counter-screen); AML12 mouse hepatocytes, DAPI nuclear morphology cytotoxicity imaging; hits give high values; cells fed 100 µM oleate overnight; actives 3% (n = 870); shares compounds with Lipid droplet; AID 463200; z-score at 5 µM; in the data active = z-score above about 6.3;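 also: compound exposure lasted overnight at 37 °C before fixation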
# AML12 tox ATP – confirmation of cytotoxicity in AML12 mouse hepatocytes. shares compounds with Lipid droplet. AML12 mouse hepatocyte viability, ATP luminescence; cells loaded with 100 µM oleic acid. cytotoxicity, % at 50 µM. 530 tested, under 10 active;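 active = cytotoxicity above 50% in each of four replicates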;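 also: compound exposure lasted overnight at 37 °C before the ATP read; 0% = DMSO-treated cells and 100% = wells with no cells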
# Numbers without * were called inactive; . = no result shown.
SMILES,Lipid droplet,NTR1 ag,GRK2 inh,Beta2AR agonist,Arr AP2 block,TAG inh,Hep lipid conf,AML12 cytotox,AML12 tox ATP
CC(=O)C1=C(C)NC(SCC(=O)c2ccc(-c3ccccc3)cc2)=C(C#N)C1c1cccnc1 (configuration not stated),.,4,0,.,.,.,.,.,.
CCOC(=O)c1c(C)[nH]c(N=Nc2ccccc2Cl)c1C,65*,12,0,-5,-9,11,105*,0.39,5
CCCOc1ccc(/C=N/Nc2ccccc2[N+](=O)[O-])c(OCCC)c1,81*,2,2,10,35,.,113*,-0.49,7
CC(C)=NOCC(=O)Nn1c(COc2ccccc2)nc2ccccc2c1=O,0,0,1,0,-2,.,.,.,.
COc1ccccc1CNS(=O)(=O)c1ccc2c(c1)CC(C)N2C(=O)C1CC1 (configuration not stated),79*,0,0,0,2,.,106*,-1.1,18
CC(=O)N(Cc1ccccc1)Cc1nc2sc(C)c(C)c2c(=O)[nH]1,-9,1,4,-3,22,17,.,.,.
Cc1cc(=O)n2nc(N3CCCC(C(=O)NCc4ccccc4)C3)sc2n1 (configuration not stated),4,2,0,-7,3,1,.,.,.
Cc1[nH]nc(Nc2ccc(C(C)C)cc2)c1[N+](=O)[O-],-4,2,7,1,-3,1,.,.,.
CCCc1n[nH]c2c1/C(=N\O)CCC2,-2,-1,0,2,21,-12,.,.,.
CCOc1ccc(CCNC(=O)CCNC(=O)c2ccccc2Cl)cc1OCC,68*,0,0,-3,-6,28,88*,0.71,13
O=C(Cc1ccccc1)Nn1c(-c2ccccc2)nc2ccccc2c1=O,57*,-1,1,-1,-1,.,64*,0.09,9
CCCOc1ccccc1C(=O)N(Cc1ccc(C)o1)C1CCS(=O)(=O)C1 (configuration not stated),65*,0,0,-4,-8,.,78*,0.48,-3
CCCCN1CC(=O)N2[C@H]3c4cc(Br)ccc4OC[C@@H]3[C@H](C(=O)OCC)[C@]2(C)C1=O,.,1,0,-7,5,.,.,.,.
O=C(Nc1ccc([N+](=O)[O-])cn1)c1cc(-c2cccc(Br)c2)nc2ccccc12,64*,2,0,4,10,.,64*,-0.17,10
COc1ccc(Cl)cc1NC(=O)COC(=O)C1CC1,.,5,2,4,-3,18,.,.,.
O=C(CNc1cc(S(=O)(=O)N2CCCC2)ccc1OCC(F)(F)F)Nc1cccc(C(F)(F)F)c1,54*,5,0,1,-2,-13,-4,0.042,.
O=C(NCc1ccco1)/C(=C\c1ccc(F)cc1)NC(=O)c1ccco1,-3,2,3,-6,13,.,.,.,.
CCCCCCCCCCCCN1[C@@H](CC(=O)O)c2cc(F)ccc2S1(=O)=O,.,4,2,-5,15,7,.,.,.
CCN(CC)S(=O)(=O)c1ccc(S(=O)(=O)N(CC(=O)Nc2ccccc2)Cc2ccco2)cc1,62*,2,0,3,-8,.,96*,-0.42,11
Cc1cc(NC(=O)CSc2n[nH]c(-c3ccc(Cl)cc3Cl)n2)no1,.,0,2,-7,13,13,.,.,.
COc1cc2c(cc1NC(=S)NC(=O)c1c(OC)cccc1OC)oc1ccccc12,105*,3,3,0,-4,.,106*,0.45,18
COc1ccc(NC(=O)CN2C(=O)NC(c3ccccc3)(c3ccccc3)C2=O)cc1OC,105*,1,3,8,9,.,103*,-0.13,2
Cc1cc(C)cc(N(CC(=O)O)S(=O)(=O)c2c(C)noc2C)c1,58*,-1,0,1,4,.,28,-0.91,.
CCCCn1c(=O)[nH]c(=O)c2c1nc(-c1ccc(-c3ccccc3)cc1)n2C,64*,4,3,-1,17,.,70*,-0.69,-5
CCC1=C(c2cc(OC)c(OC)c(OC)c2)C2(CCCC2)C(=O)O1,.,-6,0,-10,-5,.,.,.,.
SMILES,Lipid droplet,NTR1 ag,GRK2 inh,Beta2AR agonist,Arr AP2 block,TAG inh,Hep lipid conf,AML12 cytotox,AML12 tox ATP
CCc1cc(C(=O)N2CCc3c([nH]c4ccccc34)C2c2ccc(OC)cc2F)no1 (configuration not stated),69*,7,2,-6,8,15,81*,0.77,-20
NS(=O)(=O)c1ccc2nc(-c3ccccc3)c(-c3ccccc3)nc2c1,-3,0,0,3,14,.,.,.,.
COC(=O)[C@H](CCSC)NC(=O)Nc1ccc(S(N)(=O)=O)cc1,8,-2,2,-1,0,0,.,.,.
O=C1NCCN(Cc2ccc(Cl)c(F)c2)C1CC(=O)N1CCCCO1 (configuration not stated),-3,-1,0,0,2,.,.,.,.
CN(C(=O)c1cc(COc2ccc(F)cc2Cl)on1)C1CCOC1 (configuration not stated),.,.,.,.,.,-2,.,.,.
Cc1cc(OCC(=O)NCC(c2ccc(F)cc2)N2CCOCC2)ccc1Cl (configuration not stated),.,0,0,1,36,3,.,.,.
O=[N+]([O-])c1ccccc1N/N=C\c1ccccc1Cl,59*,-5,1,-3,28,10,34,0.24,.
CCCNC(=O)Cn1nc([N+](=O)[O-])c([N+](=O)[O-])c1C,3,0,0,-4,-10,.,.,.,.
O=C(NCCc1nc2ccccc2[nH]1)c1ccc(Br)o1,51*,0,1,-7,0,.,62*,-0.12,6
CCCOc1ccc(C(=O)OCC(=O)NCCc2ccc(OCC)c(OCC)c2)cc1OC,88*,2,0,-2,32,46,110*,-0.66,8
Cc1ccc(Cl)cc1NC(=O)CCS(=O)(=O)c1cccc2nonc12,-3,0,0,-2,-10,.,.,.,.
CS(=O)(=O)N(CC(=O)Nc1cccc(Br)c1)Cc1ccccc1,52*,1,0,7,-3,.,84*,-0.59,25
